# Results as given in ChEMBL document CHEMBL1130351, “Nonclassical 2,4-diamino-5-aryl-6-ethylpyrimidine antifolates: activity as inhibitors of dihydrofolate reductase from Pneumocystis carinii and Toxoplasma gondii and as antitumor agents” (J Med Chem, 1997).
# Key:
# Mus musculus [1] = assay: Number of M5076 reticulum cell sarcoma bearing mice survived among the tested (5) on day 24 after treating with compound dose of 12.5 mg/Kg/day; type: functional
# Method in brief: (§1)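 BDF1 female mice in groups of 5 received 10^6 M5076 cells im into the left leg on day 0. Drug was dissolved in 10-20% DMSO in arachis oil and given ip daily on days 1-17; controls got vehicle only. Tumor volumes were measured on days 12, 16, 20 and 24. T/C = test/control tumor volume ×100.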
# [2] = target: T1, Bifunctional dihydrofolate reductase-thymidylate synthase (Toxoplasma gondii, UniProt Q07422); assay: Inhibitory activity against Dihydrofolate reductase from Toxoplasma gondii was evaluated using 90 uM dihydrofolic acid as substrate
# T1 sequence (Q07422 whole entry): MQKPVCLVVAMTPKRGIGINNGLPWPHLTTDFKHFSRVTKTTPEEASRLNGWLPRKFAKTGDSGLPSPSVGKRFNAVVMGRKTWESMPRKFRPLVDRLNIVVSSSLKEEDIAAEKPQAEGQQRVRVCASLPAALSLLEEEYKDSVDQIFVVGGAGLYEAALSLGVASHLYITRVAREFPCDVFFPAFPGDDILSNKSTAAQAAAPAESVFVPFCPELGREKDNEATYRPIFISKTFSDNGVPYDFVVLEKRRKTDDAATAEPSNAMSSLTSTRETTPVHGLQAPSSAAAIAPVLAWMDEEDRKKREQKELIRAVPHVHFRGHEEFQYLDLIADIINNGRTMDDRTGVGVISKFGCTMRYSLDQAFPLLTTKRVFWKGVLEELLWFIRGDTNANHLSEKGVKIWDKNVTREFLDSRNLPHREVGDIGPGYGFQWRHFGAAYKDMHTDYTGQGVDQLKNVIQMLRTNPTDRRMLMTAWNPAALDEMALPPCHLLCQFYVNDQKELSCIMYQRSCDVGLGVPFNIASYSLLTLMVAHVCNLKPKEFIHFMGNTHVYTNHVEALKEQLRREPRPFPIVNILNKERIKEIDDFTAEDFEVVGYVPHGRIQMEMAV
# Mus musculus [3] = assay: Antitumor activity expressed as a ratio of tumor volumes of test (T) animals compared to control (C) animals(100) at a dose of 12.5 mg/kg/day; type: functional; method in brief: as §1
# Mus musculus [4] = assay: Antitumor activity expressed as a ratio of tumor volumes of test (T) animals compared to control (C) animals(100) at a dose of 25 mg/kg/day; type: functional; method in brief: as §1
# Mus musculus [5] = assay: Number of M5076 reticulum cell sarcoma bearing mice survived among the tested (5) on day 24 after treating with compound dose of 25 mg/Kg/day; type: functional; method in brief: as §1
# Mus musculus [6] = assay: Antitumor activity expressed as a ratio of tumor volumes of test (T) animals compared to control (C) animals(100) at a dose of 3.125 mg/kg/day; type: functional; method in brief: as §1
# Mus musculus [7] = assay: Number of M5076 reticulum cell sarcoma bearing mice survived among the tested (5) on day 24 after treating with compound dose of 3.125 mg/Kg/day; type: functional; method in brief: as §1
compound,measurement,setting,value
CCc1nc(N)nc(N)c1-c1ccc(N(C)Cc2ccc(C(=O)NC)cc2)c([N+](=O)[O-])c1,Survivors,Mus musculus [1],5
same,IC50,[2],7.4 nM
same,T/C,Mus musculus [3],15%
CCOC(=O)CCC(NC(=O)c1ccc(CNc2ccc(-c3c(N)nc(N)nc3CC)cc2[N+](=O)[O-])cc1)C(=O)OCC (stereo not drawn),IC50,[2],7.1 nM
CCc1nc(N)nc(N)c1-c1ccc(N(C)Cc2ccc(C(=O)O)cc2)c([N+](=O)[O-])c1,Survivors,Mus musculus [1],5
same,IC50,[2],3.1 nM
same,T/C,Mus musculus [3],100%
CCc1nc(N)nc(N)c1-c1ccc(NCc2ccc(C(=O)N(C)C)cc2)c([N+](=O)[O-])c1,IC50,[2],7.9 nM
CCc1nc(N)nc(N)c1-c1ccc(NCc2ccc(S(N)(=O)=O)cc2)c([N+](=O)[O-])c1,IC50,[2],5.8 nM
CCc1nc(N)nc(N)c1-c1ccc(NCc2ccc(C(=O)NC(CCC(=O)O)C(=O)O)cc2)c([N+](=O)[O-])c1 (stereo not drawn),IC50,[2],6.2 nM
CCc1nc(N)nc(N)c1-c1ccc(NCc2ccc(C(=O)N3CCCCC3)cc2)c([N+](=O)[O-])c1,IC50,[2],140 nM
CCc1nc(N)nc(N)c1-c1ccc(N(C)Cc2ccc(C3=NC(C)(C)CO3)cc2)c([N+](=O)[O-])c1,IC50,[2],14 nM
CCc1nc(N)nc(N)c1-c1ccc(NCc2ccc(C(=O)O)cc2)c([N+](=O)[O-])c1,IC50,[2],1.8 nM
CCc1nc(N)nc(N)c1-c1ccc(NCc2ccc(C(=O)NC)cc2)c([N+](=O)[O-])c1,IC50,[2],4.3 nM
CCc1nc(N)nc(N)c1-c1ccc(NCc2ccc(C3OCCO3)cc2)c([N+](=O)[O-])c1,IC50,[2],15 nM
CCc1nc(N)nc(N)c1-c1ccc(NCc2ccc(C(N)=O)cc2)c([N+](=O)[O-])c1,IC50,[2],3.7 nM
CCc1nc(N)nc(N)c1-c1ccc(N(C)Cc2ccccc2)c([N+](=O)[O-])c1,T/C,Mus musculus [4],37%
same,Survivors,Mus musculus [5],5
CCc1nc(N)nc(N)c1-c1ccc(NCc2ccccc2)c([N+](=O)[O-])c1,IC50,[2],19 nM
CN(Cc1cnc2nc(N)nc(N)c2n1)c1ccc(C(=O)N[C@@H](CCC(=O)O)C(=O)O)cc1 [METHOTREXATE],T/C,Mus musculus [6],92%
same,Survivors,Mus musculus [7],5
Cc1nc(N)nc(N)c1-c1ccc(Cl)c(Cl)c1 [METOPRINE],T/C,Mus musculus [6],<8%
same,Survivors,Mus musculus [7],1
